Results reported in ChEMBL document CHEMBL2321682, “Synthesis and Anti-inflammatory Evaluation of Novel Benzimidazole and Imidazopyridine Derivatives” (ACS Med Chem Lett, 2013).
pIC50: −log10 of the molar value.

Assays:
RAW264.7 [1] = experiment: Inhibition of LPS-induced IL-6 secretion in mouse RAW264.7 cells at 10 uM pretreated for 2 hrs prior to LPS addition measured after 22 hrs by ELISA; type: functional
Outline: (§1)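 RAW 264.7 macrophages seeded at 4.0 × 10^5/plate overnight (37 °C, 5% CO2), pretreated 2 h with 10 μM compound (omeprazole as comparator), then LPS 0.5 μg/mL for 22 h. TNF-α and IL-6 in medium measured by ELISA, normalized to total cellular protein.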

[2] = Cytotoxicity against human HL7702 cells assessed as inhibition of cell viability at 20 uM after 24 to 72 hrs by MTT assay; type: cell-based; details: l02, 20 µM
Outline: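 Human normal liver HL-7702 cells exposed to 20 μM compound for 24, 48 and 72 h; viability read by MTT.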

RAW264.7 [3] = experiment: Inhibition of LPS-induced TNF-alpha secretion in mouse RAW264.7 cells pretreated for 2 hrs prior to LPS addition measured after 22 hrs by ELISA; type: functional, cell-based
Outline: (§2)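 Dose–response for IC50. RAW264.7 cells were seeded at 1.2 × 10^6/plate overnight at 37 °C, 5% CO2. They were pretreated 2 h with 1.0, 5.0 or 10 μM compound, then given LPS 0.5 μg/mL for 22 h. Medium TNF-α or IL-6 was quantified by ELISA and normalized to total protein.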

RAW264.7 [4] = experiment: Inhibition of LPS-induced IL-6 secretion in mouse RAW264.7 cells pretreated for 2 hrs prior to LPS addition measured after 22 hrs by ELISA; type: functional, cell-based; outline: as §2
RAW264.7 [5] = experiment: Inhibition of LPS-induced TNF-alpha secretion in mouse RAW264.7 cells at 10 uM pretreated for 2 hrs prior to LPS addition measured after 22 hrs by ELISA; type: functional; outline: as §1
Mus musculus [6] = experiment: Antiinflammatory activity against LPS-induced C57BL/6 mouse sepsis model assessed as increase in survival rate at 15 mg/kg, iv administered 15 mins prior to LPS injection measured for 7 days; type: functional
Outline: (§3)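 Mice received LPS 20 mg/kg iv. Test agent was given iv as its HCl salt at 15 mg/kg, either 15 min after LPS (line 1, therapeutic) or 15 min before LPS (line 2, preventive). Survival and body weight were recorded daily for 7 days. Data pool two experiments, n = 12 per group, compared with the LPS-alone group.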

Mus musculus [7] = experiment: Antiinflammatory activity against LPS-induced C57BL/6 mouse sepsis model assessed as increase in survival rate at 15 mg/kg, iv administered 15 mins after LPS injection measured for 7 days; type: functional; outline: as §3

CCCn1c(-c2c[nH]c3ncccc23)nc2ccc(N3CCN(C)CC3)nc21 [listing 1 of 2 here]
inhibition at 10 µM (RAW264.7 [1]): > 50%
Activity [2]: Non-toxic
pIC50 (RAW264.7 [3]): 5.32
pIC50 (RAW264.7 [4]): 5.79
inhibition at 10 µM (RAW264.7 [5]): 50%

CCCn1c(-c2ccccc2F)nc2ccc(N3CCN(C)CC3)nc21
inhibition at 10 µM (RAW264.7 [5]): 50%

CCCn1c(-c2ccccc2Br)nc2ccc(N3CCN(C)CC3)nc21
inhibition at 10 µM (RAW264.7 [5]): 50%

CCCn1c(-c2ccccc2OC)nc2ccc(N3CCN(C)CC3)nc21
inhibition at 10 µM (RAW264.7 [5]): 50%

CCCn1c(-c2c[nH]c3ccc(Br)cc23)nc2ccc(N3CCN(C)CC3)nc21
inhibition at 10 µM (RAW264.7 [1]): > 50%
Activity [2]: Toxic
pIC50 (RAW264.7 [3]): 5.70
inhibition (RAW264.7 [3]): Dose-dependent effect
pIC50 (RAW264.7 [4]): 5.92
inhibition (RAW264.7 [4]): Dose-dependent effect
inhibition at 10 µM (RAW264.7 [5]): 50%

COc1ccccc1-c1nc2ccc(N3CCN(C)CC3)nc2[nH]1
inhibition at 10 µM (RAW264.7 [5]): 50%

CCCn1c(-c2c[nH]c3ncccc23)nc2ccc(N3CCN(C)CC3)nc21 [listing 2 of 2 here]
inhibition (RAW264.7 [3]): Dose-dependent effect
inhibition (RAW264.7 [4]): Dose-dependent effect

CCCn1c(-c2cn(C)c3ccccc23)nc2ccc(N3CCN(C)CC3)nc21
inhibition at 10 µM (RAW264.7 [5]): 50%

Cc1ccc(-c2nc3ccc(N4CCN(C)CC4)nc3[nH]2)s1
inhibition at 10 µM (RAW264.7 [5]): 50%

CCCn1c(-c2ccc(OCCCN(C)C)cc2)nc2ccc(N3CCN(C)CC3)nc21
inhibition at 10 µM (RAW264.7 [1]): > 50%
Activity [2]: Non-toxic
pIC50 (RAW264.7 [3]): 4.91
inhibition (RAW264.7 [3]): Dose-dependent effect
pIC50 (RAW264.7 [4]): 5.48
inhibition (RAW264.7 [4]): Dose-dependent effect
inhibition at 10 µM (RAW264.7 [5]): 50%

CCN(CC)CCn1c(-c2ccccc2OC)nc2cc(Cl)ccc21
inhibition at 10 µM (RAW264.7 [5]): 50%

CCCn1c(-c2c[nH]c3ccccc23)nc2ccc(N3CCN(C)CC3)nc21
inhibition at 10 µM (RAW264.7 [1]): 81.4%
pIC50 (RAW264.7 [3]): 4.85
inhibition (RAW264.7 [3]): Dose-dependent effect
pIC50 (RAW264.7 [4]): 5.37
inhibition (RAW264.7 [4]): Dose-dependent effect
inhibition at 10 µM (RAW264.7 [5]): 64.8%

CN1CCN(c2ccc3nc(-c4c[nH]c5ccccc45)[nH]c3n2)CC1
inhibition at 10 µM (RAW264.7 [5]): 50%

CCCn1c(-c2ccc(C)s2)nc2ccc(N3CCOCC3)nc21
inhibition at 10 µM (RAW264.7 [5]): 50%

CCCn1c(-c2ccc(C)s2)nc2ccc(N3CCN(C)CC3)nc21
inhibition at 10 µM (RAW264.7 [1]): > 50%
pIC50 (RAW264.7 [3]): 5.14
inhibition (RAW264.7 [3]): Dose-dependent effect
pIC50 (RAW264.7 [4]): 5.55
inhibition (RAW264.7 [4]): Dose-dependent effect
inhibition at 10 µM (RAW264.7 [5]): 50%

CCCn1c(-c2cn(C)c3ccccc23)nc2ccc(N3CCOCC3)nc21
inhibition at 10 µM (RAW264.7 [5]): 50%

CCCn1c(-c2c[nH]c3ncccc23)nc2ccc(N3CCN(C)CC3)nc21.Cl
Activity (Mus musculus [6]): 50%
Activity (Mus musculus [7]): 50%
